UPR CHOP act: apoptotic UPR (CHOP) activation; CHO-CHOP luciferase reporter, luminescence; percent of tunicamycin response over DMSO baseline; activation, % at 10 µM; actives 0.34% (n = 330,000);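 active = at 10 µM dose, activation of 40% or more, normalized to positive control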;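 also: 100% = tunicamycin at 10 µg/mL and 0% = DMSO alone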
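Material: CHO-CHOP cells, stable luciferase reporter of PERK-eIF2a-CHOP signalling; quantity: 500 reporter cells seeded per well; buffer or medium: F12 medium containing 10% fetal bovine serum; compound: one dose, 10 µM in 0.5% DMSO; incubation: 6 h compound treatment, 37 °C; measured by: Steady-Glo luciferase luminescence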
Jurkat NFkB inh: lowers PMA/ionomycin-induced NF-kB signal in Jurkat cells; PMA/ionomycin-induced NF-kB luciferase reporter, luminescence; AID 435003; inhibition, % at 4 µM; actives 0.53% (n = 330,000); in the data active = inhibition above about 50%
CHOP inh: blocks CHOP induction under ER stress; actives 3.8% (n = 220,000); CHO-K1 CHOP-promoter luciferase, tunicamycin-induced, 15-18 h; inhibition, % at 10 µM;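 active = compounds that reduced the stress-induced luciferase reporter signal by more than about 70% of percent inhibition, limit read from the data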;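 also: 0% = tunicamycin plus vehicle and 100% = wells without tunicamycin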
XBP1 UPR activ: adaptive UPR (XBP1) activation; CHO-XBP1 luciferase reporter, IRE1-XBP1 UPR activation, luminescence; percent of tunicamycin response, DMSO as zero; activation, % at 20 µM; actives 0.33% (n = 330,000);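 active = versus positive control, 20 µM dose yields 30% or more activation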;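 also: 100% = tunicamycin at 10 µg/mL and 0% = DMSO only wells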
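Assay system: CHO-XBP1 luciferase reporter cells; Schedule: 6 h treatment, 37 °C; Detection: glow luminescence from Steady-Glo reagent; Benchmarks: high control tunicamycin 10 µg/mL final, low control DMSO vehicle only.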
697 NFkB inh: inhibitors of the PMA/ionomycin-induced NF-kB reporter in 697 B cells; actives 0.33% (n = 330,000); 697 B-cell NF-kB luciferase reporter, 16 h; inhibition, % at 4 µM; in the data active = inhibition above about 35%
The depositor's hits bear a star; / = not tested or not shown. The sample as a whole holds a higher share of hits than the screen did.

SMILES	UPR CHOP act	Jurkat NFkB inh	CHOP inh	XBP1 UPR activ	697 NFkB inh
Cc1ccc(C)c2c1[nH]c1ccc([N+](=O)[O-])cc12	1.4	1.5	81.9*	-2.9	17.2
Cc1ccc2[nH]c(=O)c(N3CCOCC3)c(-c3ccccc3)c2c1	0.1	1.7	76.3*	-1.6	19.5
C/C=C/Cn1c(SCc2ccc(Cl)cc2)nc2c1c(=O)[nH]c(=O)n2C	0.8	-4.2	76.4*	12.5	-27.5
Cn1c(=O)cc(-c2ccccc2)c2ccccc21	1.1	-4.0	80.0*	6.0	21.1
COc1ccc(C(=O)N=C2SC3CS(=O)(=O)CC3N2Cc2ccc(F)cc2)cc1 (centres undefined)	0.7	-15.4	/	-3.1	-6.8
O=C(COC(=O)c1ccc([N+](=O)[O-])o1)Nc1cccc(S(=O)(=O)N2CCCCC2)c1	0.2	6.3	4.8	-2.4	10.2
CC1Cc2ccccc2N1S(=O)(=O)c1cnc[nH]1 (centres undefined)	2.4	7.9	-6.1	-4.5	18.2
COc1cc(NC(=O)c2n[nH]c(=O)c3ccccc23)cc(OC)c1	0.4	-5.5	17.0	-0.3	2.9
Cc1ccc2nc(SCc3ccc([N+](=O)[O-])cc3)nc(C)c2c1	-2.2	-10.5	75.2*	0.4	-17.5
Cc1ccc(-n2nc3c(c2NC(=O)C(C)C)CS(=O)(=O)C3)cc1	1.7	10.3	/	-5.2	14.7
CC(C)[C@H](NC(=O)OCc1ccccc1)C(=O)OCC(=O)Nc1ccc(N2CCOCC2)cc1	1.7	6.2	/	-2.8	19.3
CS(=O)(=O)N1CCN(c2ccc(NC(=O)c3ccc(-c4ccc(Cl)cc4)o3)cc2)CC1	2.4	7.5	75.2*	0.4	-1.8
CC(C)(C)OC(=O)N1CCC(C(=O)N[C@H](C(=O)O)c2ccccc2)(c2ccccc2)CC1	-1.1	-24.5	/	-4.8	0.5
COc1ccccc1N1CCN(CCCn2c(=S)[nH]c3ccccc3c2=O)CC1	-0.8	6.6	/	-5.4	-7.9
Cc1cccc(OCC(O)Cn2c(-n3nc(C)cc3C)nc3c2c(=O)[nH]c(=O)n3C)c1 (centres undefined)	1.1	1.7	72.9*	-2.1	12.9
Cc1nc(N2CCCCC2C)c2c(C)c(C(=O)Nc3cccc(C(F)(F)F)c3)sc2n1 (centres undefined)	1.1	-2.4	79.6*	4.2	1.9
COc1ccc(Cn2nc(-c3ccccc3)c(N3CCCCC3)cc2=O)cc1	-2.8	-6.9	74.0*	-0.6	-4.2
Cc1ccc2nc(C)cc(Nc3ccc([N+](=O)[O-])cc3)c2c1	/	/	103.5*	/	/
CCc1ccccc1NC1c2ccccc2C(=O)N1Cc1ccco1 (centres undefined)	2.1	14.5	74.7*	0.4	13.0
CC(C)C(=O)NC(c1ccc(Cl)cc1Cl)c1ccc2cccnc2c1O (centres undefined)	2.2	46.6	/	-0.2	-26.1
O=c1c2c(nc3cc(-c4ccc(Br)cc4)[nH]n13)CCCC2	4.2	-72.7	73.0*	-0.1	-215.7
COc1cccc(CNS(=O)(=O)c2cc3c4c(c2)CCN4C(=O)CC3)c1	0.5	7.5	/	-2.0	-7.0
COc1ccc(C(=O)NC2CCN(CC(=O)NCc3ccccc3)CC2)cc1	2.1	7.0	/	-1.1	-6.6
COc1cccc(C2=NN(C(=O)c3cccs3)C(O)(C(F)(F)F)C2)c1 (centres undefined)	1.2	-6.6	74.5*	10.9	11.9
O=C(Nc1nc2ccccc2[nH]1)c1ccc([N+](=O)[O-])cc1	6.5	-110.3	-23.5	1.3	-154.4
SMILES	UPR CHOP act	Jurkat NFkB inh	CHOP inh	XBP1 UPR activ	697 NFkB inh
COc1ccc(OC)c(NC(=O)CCNS(=O)(=O)c2cc(Br)cnc2N)c1	-0.2	10.2	/	-2.1	7.9
CC1=CC(C)(C)N(C(=O)CCl)c2cc(C)ccc21	-1.6	14.0	59.0	2.7	19.9
CCN(CC(=O)Nc1ccc2c(c1)CCC2)Cc1nc2ccccc2c(=O)[nH]1	-1.6	-8.6	71.4*	3.3	-25.2
CCn1cc(CN2CCc3c([nH]c4ccccc34)C2c2ccc(F)c(OC)c2)c(C)n1 (centres undefined)	-0.6	-14.5	70.3*	-3.2	7.8
N#C/C(=C\C=C\c1ccccc1)C(=O)Nc1ccccc1	2.5	13.8	73.4*	4.2	1.3
CC[C@]12c3[nH]c4ccc(OC)cc4c3CCN1C(=O)C(CC(=O)NC/C=C(\C)CCC=C(C)C)C[C@@H]2C(=O)N1CCN(C(=O)C2CC2)CC1 (some centres undefined)	9.7	/	/	3.4	3.8
Cc1cc(C)c(C)c(S(=O)(=O)NCC(=O)Nc2sc3c(c2C(N)=O)CCCC3)c1C	2.2	-18.3	94.6*	-3.3	-20.4
O=C(N/N=C\c1ccc(Cl)s1)C1COc2ccccc2O1 (centres undefined)	3.3	37.1	14.6	5.0	10.7
